Myeloid diff 2 = myeloid differentiation induction; ER-HoxA9 myeloid progenitors, lysozyme-GFP differentiation, flow cytometry; calls only at 10 µM; hit rate 1% among 360,000;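 active = normalized GFP-positive differentiation at or above the plate's own cutoff, the solvent-only control mean plus 3 SD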;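 note: cells exposed to compound for four days before flow analysis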
MT1-MMP act inh = inhibitors of human MT1-MMP activation. P50281. HT1080 RFP-PRO-GFP cells, GFP/RFP ratio fluorescence, overnight; percent of plate control window, DMSO zero. GFP/RFP ratio change, % at 20 µM. hit rate 0.061% among 360,000. AID 651647;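 active = GFP/RFP ratio change of at least 30% with cell ATP level not reduced by more than half and red fluorescence within 50% of control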
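Read-out: GFP/RFP fluorescence ratio; Test system: RFP-PRO-GFP reporter HT1080 cells; Compound dosing: single-point 20 µM compound, 1% DMSO; Times: overnight compound exposure at 37 °C.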
MIN6 prolif = inducers of beta-cell replication in MIN6 cells; proliferation, % at 10 µM; AID 2380; hit rate 0.29% among 330,000; MIN6 cells proliferation, ATPlite luminescence, 48 h; cells starved in 0.2% serum; 100% = growth in 10% serum;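 active = compounds whose signal lies at least 3.5 SD above the mean of all wells on their plate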;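 note: 0% = DMSO-treated cells in low-serum medium and 100% = 10% serum control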
DAGLB inhibitor = blocks human DAGLB lipase activity | hit rate 0.059% among 340,000 | inhibition, % at 5.17 µM | Q8NCG7 | HEK293T DAGLB membrane lysate, EnzChek fluorogenic substrate | AID 504411; in the data active = inhibition above about 34%;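 note: 0% = enzyme with vehicle and 100% = wells lacking enzyme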
Target sequence (Q8NCG7 whole entry, looked up): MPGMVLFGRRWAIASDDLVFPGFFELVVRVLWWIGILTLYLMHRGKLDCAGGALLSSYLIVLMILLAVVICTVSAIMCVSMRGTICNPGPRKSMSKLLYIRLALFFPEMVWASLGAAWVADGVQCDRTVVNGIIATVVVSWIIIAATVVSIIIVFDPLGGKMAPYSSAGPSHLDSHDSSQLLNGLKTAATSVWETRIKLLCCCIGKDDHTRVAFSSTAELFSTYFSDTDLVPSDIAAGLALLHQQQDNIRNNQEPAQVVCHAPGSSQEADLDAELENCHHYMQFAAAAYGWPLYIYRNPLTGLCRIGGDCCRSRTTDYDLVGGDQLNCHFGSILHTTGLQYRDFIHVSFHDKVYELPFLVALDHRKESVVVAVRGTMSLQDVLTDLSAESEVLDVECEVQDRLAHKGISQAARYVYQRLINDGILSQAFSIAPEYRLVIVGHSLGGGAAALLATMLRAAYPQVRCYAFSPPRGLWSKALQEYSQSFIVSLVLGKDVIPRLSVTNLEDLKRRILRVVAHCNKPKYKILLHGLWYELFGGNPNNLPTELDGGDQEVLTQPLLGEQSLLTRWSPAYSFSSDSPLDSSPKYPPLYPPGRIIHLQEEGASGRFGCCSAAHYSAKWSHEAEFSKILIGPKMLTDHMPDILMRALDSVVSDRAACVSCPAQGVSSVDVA
NRP1-CendR mod = NRP-1/CendR interaction modulation; AID 602438; FAM-RPARPAR peptide binding to NRP-1, fluorescence polarization; inhibition, % at 25 µM; hit rate 0.85% among 360,000;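 active = inhibition or corrected inhibition above about 18%, plus a signal ratio from 0.5 to 1.5, limit read from the data, passing the limit was not always enough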
SENP1 inh = SENP1 (human) catalytic domain inhibition. Q9P0U3. recombinant SENP1 catalytic domain, CyPet-SUMO1-YPet FRET cleavage. inhibition, % at 10 µM. hit rate 0.21% among 360,000. AID 624204;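 active = inhibition at least 30% at 10 µM, raw YFP signal under a set limit, fluorescence ratio 0.5 to 1.5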;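 note: 0% = enzyme with DMSO and 100% = no enzyme wells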
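Assay system: hSENP1 catalytic domain, recombinant. Amount: SENP1 enzyme, 20 pM final. Schedule: 50 min reaction, RT, dark. Technique: FRET, CFP and YFP emission. Control set: no-enzyme wells low, DMSO-plus-enzyme wells high control.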
Numbers without * were called inactive. Most compounds without a hit are left out; they make up all but 2.4% or so of the library.

`O=C1c2cccc3c(N4CCCCC4)ccc(c23)C(=O)N1c1ccccc1O` gave Myeloid diff 2 active, MT1-MMP act inh -165, MIN6 prolif -4, DAGLB inhibitor -24, NRP1-CendR mod 128 and SENP1 inh -36.
Screening CC[C@]12c3[nH]c4ccc(OC)cc4c3CCN1C(=O)C(CC(=O)NCc1ccco1)C[C@@H]2C(=O)N1CCN(C(=O)c2ccco2)CC1 (stereo partly specified) returned Myeloid diff 2 inactive, MT1-MMP act inh -1, DAGLB inhibitor 0, NRP1-CendR mod 7 and SENP1 inh 2.
Cc1[nH]c(C)c(S(=O)(=O)NCc2ccc(F)cc2)c1C(=O)N1CCCC1 was read as Myeloid diff 2 inactive, MT1-MMP act inh 0, MIN6 prolif 0, DAGLB inhibitor 0, NRP1-CendR mod 9 and SENP1 inh 0.
`COc1ccc(S(=O)(=O)N2CCCOC2CNC(=O)C(=O)NCCO)cc1` (stereo unspecified) gave Myeloid diff 2 inactive, MT1-MMP act inh -1, DAGLB inhibitor 1, NRP1-CendR mod -4 and SENP1 inh 2.
Screening CN(Cc1ccccc1)C(=O)c1ccc(S(=O)(=O)N(C)c2ccccc2)cc1 returned Myeloid diff 2 inactive, MT1-MMP act inh -2, MIN6 prolif 1, DAGLB inhibitor -2, NRP1-CendR mod -1 and SENP1 inh -1.
O=C(NC1CCCC1)C1CCCN(S(=O)(=O)c2ccc(F)cc2)C1 (stereo unspecified) was read as Myeloid diff 2 inactive, MT1-MMP act inh 1, MIN6 prolif -2, DAGLB inhibitor 1, NRP1-CendR mod 2 and SENP1 inh 0.
Cc1ncc(CN2CCN(Cc3ccccc3)C(CCO)C2)s1 (stereo unspecified) was read as Myeloid diff 2 active, MT1-MMP act inh -2, MIN6 prolif 0, DAGLB inhibitor 1, NRP1-CendR mod -4 and SENP1 inh -3.
Screening CC(C)Oc1ccc(CNC(=S)N/N=C/c2cccnc2)cc1 returned Myeloid diff 2 inactive, MT1-MMP act inh 3, MIN6 prolif -1, DAGLB inhibitor 1, NRP1-CendR mod 9 and SENP1 inh 2.
For NC[C@@H]1O[C@H](C23CC4CC(CC(C4)C2)C3)Cc2c1ccc(O)c2O the results were Myeloid diff 2 active, MT1-MMP act inh 3, MIN6 prolif -7, DAGLB inhibitor 12, NRP1-CendR mod -6 and SENP1 inh -16.
Screening O=C(Nc1cccc(N2C(=O)C3C4C=CC(C4)C3C2=O)c1)c1cccs1 (stereo unspecified) returned Myeloid diff 2 inactive, MT1-MMP act inh 6, MIN6 prolif -3, DAGLB inhibitor 0, NRP1-CendR mod -12 and SENP1 inh 3.
CCn1nc(C)c(/C=N/NC(=O)Cn2nnc(N)n2)c1C was read as Myeloid diff 2 active, MIN6 prolif -2, DAGLB inhibitor -12, NRP1-CendR mod 11 and SENP1 inh 2.
COc1ccc(N2CCN(C(=O)c3ccc(Br)cc3)CC2)c([N+](=O)[O-])c1 was read as Myeloid diff 2 inactive, MT1-MMP act inh 5, MIN6 prolif -2, DAGLB inhibitor 10, NRP1-CendR mod 16* and SENP1 inh 2.
Cc1ccccc1N1CCN(C2CCCN(C(=O)c3snnc3C)C2)CC1 (stereo unspecified) was read as Myeloid diff 2 inactive, MT1-MMP act inh 0, MIN6 prolif -4, DAGLB inhibitor 1, NRP1-CendR mod -36 and SENP1 inh 3.
Screening CCN(CC)c1ccc2c(-c3ccc(S(=O)(=O)O)cc3S(=O)(=O)[O-])c3ccc(=[N+](CC)CC)cc-3oc2c1 returned Myeloid diff 2 inactive, MT1-MMP act inh -43, MIN6 prolif 2, DAGLB inhibitor -19, NRP1-CendR mod 147 and SENP1 inh 34*.
For O=C(O)CCCC(=O)N1CCc2cc(S(=O)(=O)N3CCc4ccccc43)ccc21 the results were Myeloid diff 2 inactive, MT1-MMP act inh 0, MIN6 prolif -2, DAGLB inhibitor 3, NRP1-CendR mod 30* and SENP1 inh 2.
Screening N#C/C(=C/c1cn(-c2ccccc2)nc1-c1cccc(OCc2ccc(F)cc2)c1)C(=O)NCCCn1ccnc1 returned Myeloid diff 2 inactive, MT1-MMP act inh -3, MIN6 prolif -5, DAGLB inhibitor -1, NRP1-CendR mod 5 and SENP1 inh 0.
For COc1ccc(CN(C(=O)CN2C(=O)C(C)Oc3ccccc32)C2CCCC2)c(OC)c1 (stereo unspecified) the results were Myeloid diff 2 inactive, MT1-MMP act inh -2, MIN6 prolif 1, DAGLB inhibitor -6, NRP1-CendR mod -24 and SENP1 inh 2.
COc1cc2oc(=O)cc(CN3CCOCC3)c2cc1Cl was read as Myeloid diff 2 inactive, MT1-MMP act inh -2, NRP1-CendR mod 19 and SENP1 inh 4.
Screening Cc1ccc(S(=O)C(c2ccccc2)c2ccccc2)cc1 (stereo unspecified) returned Myeloid diff 2 inactive, MT1-MMP act inh -7, DAGLB inhibitor 0, NRP1-CendR mod 20* and SENP1 inh 4.
For Cc1ccc(C(=O)N/C(=C/c2ccc(-c3ccc([N+](=O)[O-])cc3)o2)C(=O)NCCCN(C)C)cc1 the results were Myeloid diff 2 active, MT1-MMP act inh -63, MIN6 prolif -4, DAGLB inhibitor -1, NRP1-CendR mod -37 and SENP1 inh -30.
`O=C1NC(c2ccccc2)CCO1` (stereo unspecified) gave Myeloid diff 2 inactive, MT1-MMP act inh 1, MIN6 prolif -2, DAGLB inhibitor -2, NRP1-CendR mod -7 and SENP1 inh 0.
Screening Cc1cccc(N2CCN(S(=O)(=O)c3ccc(Cl)nc3)CC2C)c1 (stereo unspecified) returned Myeloid diff 2 inactive, MT1-MMP act inh -3, MIN6 prolif 2, DAGLB inhibitor -6, NRP1-CendR mod 27* and SENP1 inh 1.
Screening CC(CNC(=O)CN1C(=O)NC2(CCCCC2)C1=O)c1ccccc1 (stereo unspecified) returned Myeloid diff 2 inactive, MT1-MMP act inh -5, MIN6 prolif -5, DAGLB inhibitor -2, NRP1-CendR mod 1 and SENP1 inh -7.
COc1cccc2sc(NNC(=O)C3=COCCO3)nc12 was read as Myeloid diff 2 active, MT1-MMP act inh -10, MIN6 prolif -3, DAGLB inhibitor 1, NRP1-CendR mod -70 and SENP1 inh -20.
`CN(Cc1ccccc1)C(=O)C1CCCN(Cc2ccc(Cl)cc2)C1` (stereo unspecified) gave Myeloid diff 2 inactive, MT1-MMP act inh 6, MIN6 prolif -3, DAGLB inhibitor -4, NRP1-CendR mod 4 and SENP1 inh -1.
`CC(C)C(CO)N1CCN(Cc2ccccc2)CCC1=O` (stereo unspecified) gave Myeloid diff 2 inactive, MT1-MMP act inh 1, MIN6 prolif 0, DAGLB inhibitor 1, NRP1-CendR mod 24* and SENP1 inh 0.
CCc1cc2c(=O)c(-c3nc4ccccc4n3C)coc2c(CN2CCN(C)CC2)c1O was read as Myeloid diff 2 inactive, MT1-MMP act inh -3, MIN6 prolif 1, DAGLB inhibitor -1, NRP1-CendR mod 22* and SENP1 inh -13.
For CCOC(=O)C1=C(C)N=c2s/c(=C\c3ccc(OC(C)=O)cc3)c(=O)n2C1/C=C/c1ccccc1 (stereo unspecified) the results were Myeloid diff 2 active, MT1-MMP act inh -7, MIN6 prolif -6, DAGLB inhibitor -3, NRP1-CendR mod -9 and SENP1 inh -13.
